Each block holds one compound with its values, some of them ahead of it.
Experiments:
[1] = Apparent permeability across RRCK cells after 1.5 hrs; format: ADME, cell-based, Canis lupus familiaris, MDCKII-LE; settings: dog, MDCK
[2] = Drug metabolism in hamster liver microsomes assessed as 5-(Hydroxymethyl)-2-methyl-7-(3-methyl-5-(4-(trifluoromethyl)-phenyl)-1H-pyrazol-4-yl)imidazo[5,1-f ][1,2,4]triazin-4(3H)-one formation at 20 uM after 1 hr by UHPLC-UV-HRMS method; format: ADME, microsome; settings: cricetinae
Method in brief: (§1)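 Preparative incubation: substrate 20 µM with liver microsomes (2 mg/mL) of the listed species in 0.1 M potassium phosphate, pH 7.5, with MgCl2 3.3 mM and NADPH 1.3 mM. Run at 37°C in a shaking water bath and stopped with an equal volume of CH3CN. Products were fractionated by HPLC and quantified by qNMR in d6-DMSO.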

[3] = Drug metabolism in hamster liver microsomes assessed as 5-(Methoxymethyl)-2-methyl-7-(3-methyl-5-(4-(trifluoromethyl)-phenyl)-1H-pyrazol-4-yl)imidazo[5,1-f ][1,2,4]triazin-4(3H)-one formation at 20 uM after 1 hr by UHPLC-UV-HRMS method; format: ADME, microsome; settings: cricetinae; method in brief: as §1
[4] = Drug metabolism in hamster liver microsomes assessed as 7-(1,3-Dimethyl-5-(4-(trifluoromethyl)phenyl)-1H-pyrazol-4-yl)-5-(methoxymethyl)-2-methyl-4-oxo-3,4-dihydroimidazo[5,1-f ][1,2,4]-triazine 1-oxide formation at 20 uM after 1 hr by UHPLC-UV-HRMS method; format: ADME, microsome; settings: cricetinae; method in brief: as §1
[5] = Drug metabolism in hamster liver microsomes assessed as 7-(3-(Hydroxymethyl)-5-(4-(trifluoromethyl)phenyl)-1H-pyrazol-4-yl)-5-(methoxymethyl)-2-methylimidazo[5,1-f ][1,2,4]triazin-4(3H)-one formation at 20 uM after 1 hr by UHPLC-UV-HRMS method; format: ADME, microsome; settings: cricetinae; method in brief: as §1
[6] = Intrinsic clearance in human hepatocytes assessed per million cells at 1 uM after 0.5 to 4 hrs by HPLC-HRMS method; format: ADME, cell-based, Hepatocyte; settings: human hepatocytes, read-out: CLH
Method in brief: (§2)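 Compound at 1 µM was dried from d6-DMSO and redissolved in Williams E medium. Pooled human hepatocytes were added at 680000 cells/mL. Samples were quenched in water/CH3CN (2:1) with 2% formic acid and clozapine as internal standard, then analysed by HPLC-HRMS in positive-ion full scan. k came from the slope of ln peak-area ratio versus time; CLint = k / cell concentration. Non-specific binding was not measured.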

[7] = Drug metabolism in cynomolgus monkey liver microsomes assessed as 5-(Difluoromethyl)-7-(3-(hydroxymethyl)-1-methyl-5-(4-(trifluoromethyl)phenyl)-1H-pyrazol-4-yl)-2-methylimidazo[5,1-f ]-[1,2,4]triazin-4(3H)-one formation at 20 uM after 1.5 hrs by UHPLC-UV-HRMS method; format: ADME, Macaca fascicularis, microsome; method in brief: as §1
[8] = Drug metabolism in cynomolgus monkey liver microsomes assessed as 5-(Difluoromethyl)-2-methyl-7-(3-methyl-5-(4-(trifluoromethyl)-phenyl)-1H-pyrazol-4-yl)imidazo[5,1-f ][1,2,4]triazin-4(3H)-one at 20 uM after 1.5 hrs by UHPLC-UV-HRMS method; format: ADME, Macaca fascicularis, microsome; method in brief: as §1
[9] = Metabolic stability in human hepatocytes at 1 uM after 0.5 to 4 hrs by HPLC-HRMS method; format: ADME, cell-based, Hepatocyte; method in brief: as §2
[10] = Drug metabolism in cynomolgus monkey liver microsomes assessed as 5-(Hydroxymethyl)-7-(3-(hydroxymethyl)-1-methyl-5-(5-(trifluoromethyl)pyridin-2-yl)-1H-pyrazol-4-yl)-2-methylimidazo-[5,1-f ][1,2,4]triazin-4(3H)-one formation at 20 uM after 1.2 hrs by UHPLC-UV-HRMS method; format: ADME, Macaca fascicularis, microsome; method in brief: as §1
[11] = Drug metabolism in cynomolgus monkey liver microsomes assessed as 7-(3-(Hydroxymethyl)-1-methyl-5-(5-(trifluoromethyl)pyridin-2-yl)-1H-pyrazol-4-yl)-2,5-dimethylimidazo[5,1-f ][1,2,4]triazin-4(3H)-one formation at 20 uM after 1.2 hrs by UHPLC-UV-HRMS method; format: ADME, Macaca fascicularis, microsome; method in brief: as §1
[12] = Drug metabolism in cynomolgus monkey liver microsomes assessed as 7-(1,3-Dimethyl-5-(5-(trifluoromethyl)pyridin-2-yl)-1H-pyrazol-4-yl)-5-(hydroxymethyl)-2-methylimidazo[5,1-f ][1,2,4]triazin-4(3H)-one formation at 20 uM after 1.2 hrs by UHPLC-UV-HRMS method; format: ADME, Macaca fascicularis, microsome; method in brief: as §1
[13] = Drug metabolism in cynomolgus monkey liver microsomes assessed as 4-(2,5-Dimethyl-4-oxo-3,4-dihydroimidazo[5,1-f ][1,2,4]triazin-7-yl)-1-methyl-5-(5-(trifluoromethyl)pyridin-2-yl)-1H-pyrazole-3-carbaldehyde formation at 20 uM after 1.2 hrs by UHPLC-UV-HRMS method; format: ADME, Macaca fascicularis, microsome; method in brief: as §1
[14] = tested on: Liver; assay: Drug level in human liver microsomes treated with 5-(5-(Cyclopentylmethyl)-4,5,6,7-tetrahydropyrazolo[1,5-a]-pyrazin-3-yl)-7-methylimidazo[5,1-f ][1,2,4]triazin-4(3H)-one at 20 uM after 1.5 hrs by UHPLC-UV-HRMS method; format: ADME, microsome; method in brief: as §1
[15] = biological target: cGMP-dependent 3',5'-cyclic phosphodiesterase (Homo sapiens, UniProt O00408); assay: Inhibition of human PDE2A1 using 3',5'-[3H]cGMP as substrate after 30 mins by scintillation proximity assay
[16] = Drug metabolism in rabbit liver microsomes assessed as 5-(Hydroxymethyl)-7-(3-(hydroxymethyl)-1-methyl-5-(3-methyl-4-(trifluoromethyl)phenyl)-1H-pyrazol-4-yl)-2-methylimidazo[5,1-f ][1,2,4]triazin-4(3H)-one formation at 20 uM after 1 hr by UHPLC-UV-HRMS method; format: ADME, Oryctolagus cuniculus, microsome; method in brief: as §1
[17] = Drug metabolism in rabbit liver microsomes assessed as 7-(3-(Hydroxymethyl)-5-(3-(hydroxymethyl)-4-(trifluoromethyl)-phenyl)-1-methyl-1H-pyrazol-4-yl)-2,5-dimethylimidazo[5,1-f ]-[1,2,4]triazin-4(3H)-one formation at 20 uM after 1 hr by UHPLC-UV-HRMS method; format: ADME, Oryctolagus cuniculus, microsome; method in brief: as §1
[18] = Drug metabolism in rabbit liver microsomes assessed as 7-(5-(3-(Hydroxymethyl)-4-(trifluoromethyl)phenyl)-1,3-dimethyl-1H-pyrazol-4-yl)-2,5-dimethylimidazo[5,1-f ][1,2,4]triazin-4(3H)-one formation at 20 uM after 1 hr by UHPLC-UV-HRMS method; format: ADME, Oryctolagus cuniculus, microsome; method in brief: as §1
[19] = Drug metabolism in rabbit liver microsomes assessed as 5-(Hydroxymethyl)-7-(5-(3-(hydroxymethyl)-4-(trifluoromethyl)phenyl)-1,3-dimethyl-1H-pyrazol-4-yl)-2-methylimidazo[5,1-f ][1,2,4]triazin-4(3H)-one formation at 20 uM after 1 hr by UHPLC-UV-HRMS method; format: ADME, Oryctolagus cuniculus, microsome; method in brief: as §1
[20] = Drug metabolism in rabbit liver microsomes assessed as 7-(1,3-Dimethyl-5-(3-methyl-4-(trifluoromethyl)phenyl)-1H-pyrazol-4-yl)-5-(hydroxymethyl)-2-methylimidazo[5,1-f ][1,2,4]triazin-4(3H)-one formation at 20 uM after 1 hr by UHPLC-UV-HRMS method; format: ADME, Oryctolagus cuniculus, microsome; method in brief: as §1
[21] = Drug metabolism in rabbit liver microsomes assessed as 4-(2,5-Dimethyl-4-oxo-3,4-dihydroimidazo[5,1-f ][1,2,4]triazin-7-yl)-1-methyl-5-(3-methyl-4-(trifluoromethyl)phenyl)-1H-pyrazole-3-carboxylic acid formation at 20 uM after 1 hr by UHPLC-UV-HRMS method; format: ADME, Oryctolagus cuniculus, microsome; method in brief: as §1
[22] = Drug metabolism in hamster liver microsomes assessed as 5-(Hydroxymethyl)-7-(5-(6-methoxypyridin-3-yl)-3-methyl-1Hpyrazol-4-yl)-2-methylimidazo[5,1-f ][1,2,4]triazin-4(3H)-one formation at 20 uM after 1.5 hrs by UHPLC-UV-HRMS method; format: ADME, microsome; settings: cricetinae; method in brief: as §1
[23] = Drug metabolism in hamster liver microsomes assessed as 5-(Hydroxymethyl)-7-(5-(6-methoxypyridin-3-yl)-1,3-dimethyl-1H-pyrazol-4-yl)-2-methylimidazo[5,1-f ][1,2,4]triazin-4(3H)-one formation at 20 uM after 1.5 hrs by UHPLC-UV-HRMS method; format: ADME, microsome; settings: cricetinae; method in brief: as §1
[24] = Drug metabolism in hamster liver microsomes assessed as 7-(5-(6-Methoxypyridin-3-yl)-3-methyl-1H-pyrazol-4-yl)-2,5-dimethylimidazo[5,1-f ][1,2,4]triazin-4(3H)-one formation at 20 uM after 1.5 hrs by UHPLC-UV-HRMS method; format: ADME, microsome; settings: cricetinae; method in brief: as §1
[25] = Drug metabolism in hamster liver microsomes assessed as 7-(5-(6-Hydroxypyridin-3-yl)-3-methyl-1H-pyrazol-4-yl)-2,5-dimethylimidazo[5,1-f ][1,2,4]triazin-4(3H)-one formation at 20 uM after 1.5 hrs by UHPLC-UV-HRMS method; format: ADME, microsome; settings: cricetinae; method in brief: as §1
[26] = tested on: Liver; assay: Drug metabolism in human liver microsomes assessed as 5-(5-((2-Hydroxycyclopentyl)methyl)-4,5,6,7-tetrahydropyrazolo-[1,5-a]pyrazin-3-yl)-7-methylimidazo[5,1-f][1,2,4]triazin-4(3H)-one diastereomer 2 formation at 20 uM after 1.5 hrs by UHPLC-UV-HRMS method; format: ADME, microsome; method in brief: as §1
[27] = tested on: Liver; assay: Drug metabolism in human liver microsomes assessed as 5-(5-((2-Hydroxycyclopentyl)methyl)-4,5,6,7-tetrahydropyrazolo-[1,5-a]pyrazin-3-yl)-7-methylimidazo[5,1-f][1,2,4]triazin-4(3H)-one diastereomer 1 formation at 20 uM after 1.5 hrs by UHPLC-UV-HRMS method; format: ADME, microsome; method in brief: as §1
[28] = tested on: Liver; assay: Drug metabolism in mouse liver microsomes assessed as 7-(5-(4-Chlorophenyl)-1,3-dimethyl-1H-pyrazol-4-yl)-5-(hydroxymethyl)-2-methylimidazo[5,1-f ][1,2,4]triazin-4(3H)-one formation at 20 uM after 1.5 hrs by UHPLC-UV-HRMS method; format: ADME, microsome; method in brief: as §1
[29] = tested on: Liver; assay: Drug metabolism in mouse liver microsomes assessed as 7-(5-(4-Chlorophenyl)-3-(hydroxymethyl)-1-methyl-1H-pyrazol-4-yl)-2,5-dimethylimidazo[5,1-f ][1,2,4]triazin-4(3H)-one formation at 20 uM after 1.5 hrs by UHPLC-UV-HRMS method; format: ADME, microsome; method in brief: as §1

cGMP-dependent 3',5'-cyclic phosphodiesterase, sequence (O00408 whole entry): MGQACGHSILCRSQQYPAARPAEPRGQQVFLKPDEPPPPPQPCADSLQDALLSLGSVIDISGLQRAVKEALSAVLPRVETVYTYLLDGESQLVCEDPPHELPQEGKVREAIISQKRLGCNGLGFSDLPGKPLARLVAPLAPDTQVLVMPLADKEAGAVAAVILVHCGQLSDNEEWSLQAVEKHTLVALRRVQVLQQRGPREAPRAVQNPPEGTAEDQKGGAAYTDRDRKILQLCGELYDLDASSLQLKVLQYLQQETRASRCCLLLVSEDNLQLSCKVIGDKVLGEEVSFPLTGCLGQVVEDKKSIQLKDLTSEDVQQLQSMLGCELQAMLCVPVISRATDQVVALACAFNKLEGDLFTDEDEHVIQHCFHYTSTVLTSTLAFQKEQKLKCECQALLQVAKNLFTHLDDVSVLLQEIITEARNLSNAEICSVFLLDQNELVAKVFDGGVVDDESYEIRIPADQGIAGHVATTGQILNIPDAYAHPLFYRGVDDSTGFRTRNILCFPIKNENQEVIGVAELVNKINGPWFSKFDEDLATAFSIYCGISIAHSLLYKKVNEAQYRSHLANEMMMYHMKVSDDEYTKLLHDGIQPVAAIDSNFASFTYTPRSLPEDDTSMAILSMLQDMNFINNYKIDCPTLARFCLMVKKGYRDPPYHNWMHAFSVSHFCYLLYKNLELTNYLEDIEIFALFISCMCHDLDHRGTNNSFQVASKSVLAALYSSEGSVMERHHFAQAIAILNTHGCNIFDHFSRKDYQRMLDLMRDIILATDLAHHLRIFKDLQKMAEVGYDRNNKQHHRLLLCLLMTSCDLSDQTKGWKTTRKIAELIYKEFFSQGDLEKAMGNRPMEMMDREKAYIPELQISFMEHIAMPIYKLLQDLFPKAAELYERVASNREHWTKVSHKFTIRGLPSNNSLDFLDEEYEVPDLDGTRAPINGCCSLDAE

Structure (SMILES): COCc1nc(-c2c(C)nn(C)c2-c2ccc(C(F)(F)F)cc2)n2nc(C)[nH]c(=O)c12
- Papp at 1.5 h [1]: 13 ×10⁻⁶ cm/s
- Drug metabolism [2]: Metabolite_Detected
- Drug metabolism [3]: Metabolite_Detected
- Drug metabolism [4]: Metabolite_Detected
- Drug metabolism [5]: Metabolite_Detected
- hepatocyte CLint at 1 µM [6]: 4.7 µL/min/1e6 cells

Structure (SMILES): Cc1nn2c(-c3c(C)nn(C)c3-c3ccc(C(F)(F)F)cc3)nc(C(F)F)c2c(=O)[nH]1
- Papp at 1.5 h [1]: 23 ×10⁻⁶ cm/s
- Drug metabolism [7]: Metabolite_Detected
- Drug metabolism [8]: Metabolite_Detected
- hepatocyte CLint at 1 µM [6]: 5.3 µL/min/1e6 cells

Structure (SMILES): Cc1nc(-c2cnn3c2CN(CC2CCCC2O)CC3)c2c(=O)[nH]cnn12 (single isomer, unassigned; diastereomer 1)
- Papp at 1.5 h [1]: 1.8 ×10⁻⁶ cm/s
- Drug metabolism [14]: Metabolite_Detected
- IC50 [15]: > 2 µM
- hepatocyte CLint at 1 µM [6]: 5.4 µL/min/1e6 cells

Structure (SMILES): Cc1nn2c(-c3c(C)nn(C)c3-c3ccc(C(F)(F)F)c(C)c3)nc(C)c2c(=O)[nH]1
- Papp at 1.5 h [1]: 28 ×10⁻⁶ cm/s
- Drug metabolism [16]: Metabolite_Detected
- Drug metabolism [17]: Metabolite_Detected
- Drug metabolism [18]: Metabolite_Detected
- Drug metabolism [19]: Metabolite_Detected
- Drug metabolism [20]: Metabolite_Detected
- hepatocyte CLint at 1 µM [6]: 19 µL/min/1e6 cells
- Drug metabolism [21]: Metabolite_Detected

Structure (SMILES): COc1ccc(-c2c(-c3nc(C)c4c(=O)[nH]c(C)nn34)c(C)nn2C)cn1
- Stability [9]: Stable
- Drug metabolism [22]: Metabolite_Detected
- Drug metabolism [23]: Metabolite_Detected
- Drug metabolism [24]: Metabolite_Detected
- Drug metabolism [25]: Metabolite_Detected

Structure (SMILES): Cc1nc(-c2cnn3c2CN(CC2CCCC2)CC3)c2c(=O)[nH]cnn12
- Papp at 1.5 h [1]: 24 ×10⁻⁶ cm/s
- Drug metabolism [26]: Metabolite_Detected
- Drug metabolism [27]: Metabolite_Detected
- hepatocyte CLint at 1 µM [6]: 16 µL/min/1e6 cells

Next, values leading:

- Papp at 1.5 h [1]: 16 ×10⁻⁶ cm/s
- Stability [9]: Stable
- Drug metabolism [10]: Metabolite_Detected
- Drug metabolism [11]: Metabolite_Detected
- Drug metabolism [12]: Metabolite_Detected
- Drug metabolism [13]: Metabolite_Detected
Structure (SMILES): Cc1nn2c(-c3c(C)nn(C)c3-c3ccc(C(F)(F)F)cn3)nc(C)c2c(=O)[nH]1

- Drug metabolism [28]: Metabolite_Detected
- Drug metabolism [29]: Metabolite_Detected
- hepatocyte CLint at 1 µM [6]: 32 µL/min/1e6 cells
Structure (SMILES): Cc1nn2c(-c3c(C)nn(C)c3-c3ccc(Cl)cc3)nc(C)c2c(=O)[nH]1
